TNAP inh noacc: TNAP (human) inhibition, acceptor-free conditions. hit rate 0.26% among 200,000. purified TNAP, CDP-star luminescence, 30 min. AID 1012. inhibition, % at 20 µM. P05186;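 active means tissue-nonspecific alkaline phosphatase inhibition above about 50% at 20 µM in the single-dose screen, limit read from the data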
Target sequence (P05186 whole entry, looked up): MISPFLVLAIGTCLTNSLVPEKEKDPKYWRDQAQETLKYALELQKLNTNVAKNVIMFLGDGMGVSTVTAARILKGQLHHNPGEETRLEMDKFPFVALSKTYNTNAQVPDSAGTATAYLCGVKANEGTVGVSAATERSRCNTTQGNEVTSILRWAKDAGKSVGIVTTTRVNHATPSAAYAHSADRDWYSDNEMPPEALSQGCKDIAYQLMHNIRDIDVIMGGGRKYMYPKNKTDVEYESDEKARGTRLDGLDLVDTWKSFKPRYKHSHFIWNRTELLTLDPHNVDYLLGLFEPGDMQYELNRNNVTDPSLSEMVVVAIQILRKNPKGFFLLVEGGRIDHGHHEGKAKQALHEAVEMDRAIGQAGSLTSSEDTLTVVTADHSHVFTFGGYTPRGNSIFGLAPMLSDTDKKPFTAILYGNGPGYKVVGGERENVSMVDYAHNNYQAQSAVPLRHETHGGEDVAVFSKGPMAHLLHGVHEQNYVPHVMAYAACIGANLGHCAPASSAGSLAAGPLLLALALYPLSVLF
PMI activator: phosphomannose isomerase (human) activation. purified human PMI, coupled resazurin fluorescence, 20 min; stronger effect = higher value; 1 = vehicle control, 0 substrate-free wells. hit rate 0.005% among 190,000. AID 1214. activation factor at 20 µM;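 active means activation factor of 2 or more at 20 µM, relative to plate controls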
Rad51 HR inh: Rad51 (human) homologous recombination inhibition; hRad51 DNA strand exchange, fluorescence dequenching; Q06609; hit rate 0.085% among 200,000; inhibition, % at 10 µM;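 active means inhibition above 40% at the single screening dose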
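System: hRad51 filaments on single-stranded DNA; reagent: Fluorescein- and BHQ1-tagged 47-mer duplex; compound dosing: one concentration, 10 µM final; timing: filaments 15 min 37 °C, then compound 30 min; measured by: fluorescein emission 520 nm, excitation 485 nm; benchmarks: per-plate controls and blanks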
TNAP inh hi DEA: inhibitors of human TNAP at high phosphate acceptor concentration. P05186. purified TNAP, CDP-star luminescence, 1 M DEA. inhibition, % at 20 µM. hit rate 0.03% among 200,000. AID 1135;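 active means over 50% inhibition of tissue-nonspecific alkaline phosphatase at 20 µM in the single-dose screen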
TNAP act hiacc: TNAP (human) activation, high acceptor; P05186; purified TNAP, CDP-star luminescence, 1 M DEA, 30 min; stronger effect = higher value; 0 = EDTA background, 1 = DMSO-only activity; activation factor at 20 µM; 200,000 tested, under 10 active;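 active means activation factor at least 2 at 20 µM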
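Dosing: 20 µM single point. System: human TNAP. Amount: TNAP 1/800 final. Incubation: 30 min, room temperature. Read-out: TNAP activation factor scaled between EDTA and DMSO control wells. Signal: luminescence from CDP-star hydrolysis. Medium: 1 M DEA, pH 9.8, Mg2+, Zn2+. Control set: EDTA negative control, DMSO positive control.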
PMI act satM6P: activators of human phosphomannose isomerase at near-saturating mannose 6-phosphate | hit rate 0.34% among 190,000 | AID 1216 | P34949 | activation factor at 20 µM | coupled PMI enzyme assay, resazurin fluorescence, 20 min; stronger effect = higher value; 1 = untreated enzyme, 0 = substrate-free blank;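 active means activation factor of 2 or more at 20 µM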
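Technique: Diaphorase-driven resazurin-to-resorufin fluorescence, excitation 544, emission 590 nm | Assay system: Human PMI in coupled enzyme assay | Times: Enzyme reaction with compound 20 min at room temperature | Medium: HEPES-buffered pH 7.4 with magnesium and detergent | Reagent: Mannose-6-phosphate 1.0 mM (near-saturating) plus 0.22 mM NADP+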
A number is an active result. Compounds with a hit are over-represented: about 0.6% of the library has one in this group of screens.

`Cc1ccc(-c2nc(-c3ccccn3)sc2CC(=O)O)cc1` gave Rad51 HR inh 47.
For Cc1cc(-c2nnc(SCC(=O)c3ccc(F)cc3)o2)no1 the results were TNAP inh noacc inactive, PMI activator inactive, TNAP inh hi DEA inactive, TNAP act hiacc inactive and PMI act satM6P inactive.
For O=[N+]([O-])c1ccccc1N/N=C\c1ccccc1Cl the results were TNAP inh noacc inactive, PMI activator inactive, Rad51 HR inh inactive, TNAP inh hi DEA inactive, TNAP act hiacc inactive and PMI act satM6P inactive.
For O=C(/C=C1\NCC2c3ccccc3CCN2C1=O)c1ccccc1 (stereo not drawn) the results were TNAP inh noacc inactive, PMI activator inactive, Rad51 HR inh inactive, TNAP inh hi DEA inactive, TNAP act hiacc inactive and PMI act satM6P 2.6.
O=C(O)CCCCCn1c(SCC(=O)c2ccc(O)c(O)c2)nc2ccsc2c1=O was read as TNAP inh noacc 94, PMI activator inactive, TNAP inh hi DEA inactive, TNAP act hiacc inactive and PMI act satM6P inactive.
O=C(/C(=N/N=C/c1ccc(O)c(O)c1)c1ccccc1)c1ccccc1 was read as TNAP inh noacc 50.8, PMI activator inactive, Rad51 HR inh inactive, TNAP inh hi DEA inactive, TNAP act hiacc inactive and PMI act satM6P inactive.
For Cc1ccc(NC(=O)CCC(=O)N/N=C/c2cc([N+](=O)[O-])ccc2O)cc1 the results were TNAP inh noacc inactive, PMI activator inactive, TNAP inh hi DEA inactive, TNAP act hiacc inactive and PMI act satM6P inactive.
O=C(/C=C/c1ccc(Br)o1)Nc1nccs1 was read as TNAP inh noacc inactive, PMI activator inactive, Rad51 HR inh inactive, TNAP inh hi DEA inactive, TNAP act hiacc inactive and PMI act satM6P 2.
CC(C)(C)n1nnnc1C(c1ccc(F)cc1)N1CCC(C(N)=O)CC1 (stereo not drawn) was read as TNAP inh noacc inactive, PMI activator inactive, Rad51 HR inh inactive, TNAP inh hi DEA inactive, TNAP act hiacc inactive and PMI act satM6P inactive.
`Cc1cc(=O)oc2cc(OCC(=O)N/N=C/c3cc([N+](=O)[O-])ccc3O)ccc12` gave TNAP inh noacc 88.8, PMI activator inactive, Rad51 HR inh inactive, TNAP inh hi DEA inactive, TNAP act hiacc inactive and PMI act satM6P inactive.
For Cc1ccc2nc(N3C(=O)C(O)=C(C(=O)c4cc5ccccc5o4)C3c3cccs3)sc2c1 (stereo not drawn) the results were TNAP inh noacc inactive, PMI activator inactive, TNAP inh hi DEA inactive, TNAP act hiacc inactive and PMI act satM6P 2.
`Cc1ccccc1NC(=O)CN1CCC(NC(=O)Nc2ccccc2)CC1` gave TNAP inh noacc inactive, PMI activator inactive, Rad51 HR inh inactive, TNAP inh hi DEA inactive, TNAP act hiacc inactive and PMI act satM6P inactive.
O=C(CCC(=O)Nc1cccc(Cl)c1)N/N=C/c1cc([N+](=O)[O-])ccc1O was read as TNAP inh noacc 79.5, PMI activator inactive, Rad51 HR inh inactive, TNAP inh hi DEA inactive, TNAP act hiacc inactive and PMI act satM6P inactive.
`Cc1ncc(C[n+]2csc(C)c2C)c(N)n1` gave TNAP inh noacc inactive, PMI activator inactive, Rad51 HR inh inactive, TNAP inh hi DEA inactive, TNAP act hiacc inactive and PMI act satM6P inactive.
For CCOC(=O)c1cc(NC(=O)c2ccccc2)c(=O)oc1C(F)(F)F the results were TNAP inh noacc inactive, PMI activator inactive, Rad51 HR inh inactive, TNAP inh hi DEA inactive, TNAP act hiacc inactive and PMI act satM6P 2.2.
`O=C(CSc1nnnn1-c1ccc(F)cc1)c1ccc(O)c(O)c1` gave TNAP inh noacc 75, PMI activator inactive, Rad51 HR inh inactive, TNAP inh hi DEA inactive, TNAP act hiacc inactive and PMI act satM6P inactive.
For CC(C)(C)c1cc(C(=O)N/N=C/c2ccco2)n[nH]1 the results were TNAP inh noacc inactive, PMI activator inactive, Rad51 HR inh inactive, TNAP inh hi DEA inactive, TNAP act hiacc inactive and PMI act satM6P inactive.

Source: PubChem
